Active and inactive are the calls of the source. No cut-off for these calls is given here.
Columns and labels:
[1] = biological target: T1, Inosine-5'-monophosphate dehydrogenase 1 (Homo sapiens, UniProt P20839); test: Inhibitory activity against human Inosine-5'-monophosphate dehydrogenase 1 (IMPDH type I)
Method in brief: (§1)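 Human IMPDH isoforms type I and type II assayed separately. Substrate, cofactor and inhibitor were premixed, and the reaction was started by adding enzyme. Values are reported as Ki.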
Target sequence in this assay (P20839 whole entry, canonical isoform): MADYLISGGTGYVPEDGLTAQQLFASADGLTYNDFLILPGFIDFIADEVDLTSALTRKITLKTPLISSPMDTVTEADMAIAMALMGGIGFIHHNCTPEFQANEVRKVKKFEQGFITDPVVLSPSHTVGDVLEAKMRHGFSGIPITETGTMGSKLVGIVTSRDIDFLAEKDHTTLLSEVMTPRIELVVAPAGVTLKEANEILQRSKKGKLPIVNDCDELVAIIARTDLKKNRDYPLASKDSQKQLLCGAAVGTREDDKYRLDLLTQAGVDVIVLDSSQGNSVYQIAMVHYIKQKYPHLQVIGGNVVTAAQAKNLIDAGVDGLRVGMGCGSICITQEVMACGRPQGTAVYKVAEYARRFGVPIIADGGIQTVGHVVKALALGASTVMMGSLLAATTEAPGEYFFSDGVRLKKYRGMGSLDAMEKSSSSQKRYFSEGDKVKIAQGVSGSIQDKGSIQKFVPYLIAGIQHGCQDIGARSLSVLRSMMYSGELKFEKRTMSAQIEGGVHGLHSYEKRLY

K562 [2] = test: Antiproliferative activity against K562 cells; format: functional, cell-based, Homo sapiens
K562 [3] = test: Compound effect on differentiation of K562 cells, % of benzidine positive cells at 1.0 uM; format: functional, Homo sapiens
K562 [4] = test: Compound effect on differentiation of K562 cells, % of benzidine positive cells at 14 uM; format: functional, Homo sapiens
[5] = biological target: T2, Inosine-5'-monophosphate dehydrogenase 2 (Homo sapiens, UniProt P12268); test: Inhibitory activity against human Inosine-5'-monophosphate dehydrogenase 2 (IMPDH type II)
K562 [6] = test: Compound effect on differentiation of K562 cells, % of benzidine positive cells at 15 uM; format: functional, Homo sapiens
K562 [7] = test: Concentration of the Antiproliferative compound required for the 50% inhibition of Growth against K562 cells; format: functional, cell-based; details: Homo sapiens
K562 [8] = test: Compound effect on differentiation of K562 cells, % of benzidine positive cells at 1.5 uM; format: functional, Homo sapiens
K562 [9] = test: Compound effect on differentiation of K562 cells, % of benzidine positive cells at 1.6 uM; format: functional, Homo sapiens
K562 [10] = test: Compound effect on differentiation of K562 cells, % of benzidine positive cells at 10 uM; format: functional, Homo sapiens
K562 [11] = test: Compound effect on differentiation of K562 cells, % of benzidine positive cells at 100 uM; format: functional, Homo sapiens
K562 [12] = test: Compound effect on differentiation of K562 cells, % of benzidine positive cells at 20 uM; format: functional, Homo sapiens
[13] = biological target: T1, Inosine-5'-monophosphate dehydrogenase 1; test: Inhibitory activity against human Inosine-5'-monophosphate dehydrogenase 1 (IMPDH type I); NA is not active; method in brief: as §1
Target sequence in this assay (P20839 2-514 limits assumed): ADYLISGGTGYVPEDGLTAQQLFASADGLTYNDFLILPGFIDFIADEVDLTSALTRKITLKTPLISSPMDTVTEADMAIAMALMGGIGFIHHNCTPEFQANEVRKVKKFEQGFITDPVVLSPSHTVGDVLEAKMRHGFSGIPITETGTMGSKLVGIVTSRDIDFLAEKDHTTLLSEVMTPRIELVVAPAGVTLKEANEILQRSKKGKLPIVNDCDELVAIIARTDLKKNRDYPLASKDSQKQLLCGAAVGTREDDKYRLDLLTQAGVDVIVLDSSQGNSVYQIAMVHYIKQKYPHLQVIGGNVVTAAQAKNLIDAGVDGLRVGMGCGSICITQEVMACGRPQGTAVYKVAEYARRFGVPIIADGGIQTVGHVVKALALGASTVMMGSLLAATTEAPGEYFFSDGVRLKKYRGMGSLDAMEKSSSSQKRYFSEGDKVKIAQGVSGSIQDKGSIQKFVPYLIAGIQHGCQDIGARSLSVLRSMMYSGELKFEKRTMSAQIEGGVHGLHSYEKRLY

[14] = biological target: T2, Inosine-5'-monophosphate dehydrogenase 2; test: Inhibitory activity against human Inosine-5'-monophosphate dehydrogenase 2 (IMPDH type II); NA is not active; method in brief: as §1
K562 [15] = test: Compound effect on differentiation of K562 cells, % of benzidine positive cells at 14.3 uM; format: functional, Homo sapiens
[16] = biological target: T2, Inosine-5'-monophosphate dehydrogenase 2; test: Inhibitory activity against human Inosine-5'-monophosphate dehydrogenase 2 (IMPDH type II);NA is not active; method in brief: as §1
[17] = biological target: T1, Inosine-5'-monophosphate dehydrogenase 1; test: Inhibitory activity against human Inosine-5'-monophosphate dehydrogenase 1 (IMPDH type I);NA is not active; method in brief: as §1
Target sequence in this assay (P20839 2-514 limits assumed): as above

Row | SMILES | Ki [1] | Effect (K562 [3]) | Ki [5] | IC50 (K562 [7]) | further results
1 | COc1c(C)c2c(c(O)c1C/C=C(\C)CCC(=O)O)C(=O)OC2 [MYCOPHENOLIC ACID] | 0.04 µM |  |  |  | IC50 (K562 [2]): 0.3 µM
2 | NC(=O)c1csc([C@@H]2O[C@H](COP(=O)(O)C(F)(F)P(=O)(O)OC[C@@H]3O[C@H](n4cnc5c(N)ncnc54)[C@@H](O)[C@H]3O)[C@@H](O)[C@H]2O)n1 | 0.3 µM | 3.4% | 0.3 µM |  | Effect (K562 [4]): 48%
3 | NC(=O)c1cccc(C2OC(COP(=O)(O)CP(=O)(O)OC[C@@H]3OC(n4cnc5c(N)ncnc54)[C@@H](O)[C@H]3O)[C@@H](O)[C@H]2O)c1 (stereo partly specified) | 0.66 µM | 0.6% | 0.95 µM | 60 µM | Effect (K562 [6]): 9.5%
4 | COc1c(C)c2c(c(O)c1C/C=C(\C)COP(=O)(O)CP(=O)(O)OC[C@@H]1O[C@H](n3cnc4c(N)ncnc43)[C@@H](O)[C@H]1O)C(=O)OC2 | 0.52 µM | 63.3% | 0.38 µM | 0.1 µM | Effect (K562 [8]): 95%
5 | COc1c(C)c2c(c(O)c1CCOP(=O)(O)CP(=O)(O)OC[C@H]1O[C@@H](n3cnc4c(N)ncnc43)[C@H](O)[C@@H]1O)C(=O)OC2 |  | 40.9% |  |  | Effect (K562 [9]): 65.4%
6 | COc1c(C)c2c(c(O)c1C/C=C(/C)CCCOP(=O)(O)CP(=O)(O)OC[C@@H]1OC(n3cnc4c(N)ncnc43)[C@@H](O)[C@H]1O)C(=O)OC2 (stereo partly specified) | 0.33 µM | 9% | 0.29 µM | 1.5 µM | Effect (K562 [10]): 90%
7 | COc1c(C)c2c(c(O)c1CCOP(=O)(O)CP(=O)(O)OCCc1c(O)c3c(c(C)c1OC)COC3=O)C(=O)OC2 | 2.3 µM | 0.4% | 0.47 µM | 2090 µM | Effect (K562 [11]): 4.4%
8 | COc1c(C)c2c(c(O)c1CCOP(=O)(O)CP(=O)(O)O)C(=O)OC2 | 0.89 µM | 3.3% | 0.4 µM | 43.2 µM | Effect (K562 [12]): 67%
9 | NC(=O)c1csc([C@H]2O[C@@H](COP(=O)(O)OP(=O)(O)OC[C@H]3O[C@@H](n4cnc5c(N)ncnc54)[C@H](O)[C@@H]3O)[C@H](O)[C@@H]2O)n1 |  | 2.5% |  |  | Effect (K562 [4]): 35%
10 | NC(=O)c1csc([C@@H]2O[C@H](CO)[C@@H](O)[C@H]2O)n1 [TIAZOFURIN] |  | 5.3% |  |  | NA [13]: inactive; Effect (K562 [6]): 80%; NA [14]: inactive
11 | NC(=O)c1csc([C@@H]2O[C@H](COP(=O)(O)CP(=O)(O)OC[C@@H]3O[C@H](n4cnc5c(N)ncnc54)[C@@H](O)[C@H]3O)[C@@H](O)[C@H]2O)n1 | 0.11 µM | 2.4% | 0.11 µM |  | Effect (K562 [15]): 35%
12 | NC(=O)c1cccc([C@@H]2O[C@H](CO)[C@@H](O)[C@H]2O)c1 |  |  |  | 1.5 µM | NA [16]: inactive; NA [17]: inactive

Source: ChEMBL document CHEMBL1135710, “Novel mycophenolic adenine bis(phosphonate) analogues as potential differentiation agents against human leukemia” (J Med Chem, 2002)
